Laboratory results: ChEMBL document CHEMBL1130315 (J Med Chem, 1997)

Tests used:
[1] = target: Sigma 2 receptor; assay: Binding affinity was evaluated using [3H]-DTG binding to sigma-2 receptor from rat liver
Method in brief: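 Rat liver membranes (male Sprague-Dawley), 160 μg protein, with 5 nM [3H]DTG plus 1 μM dextrallorphan to mask σ1 sites; 50 mM Tris-HCl pH 8.0, 120 min at 25 °C. Nonspecific binding with 10 μM haloperidol; filtration on poly(ethylenimine)-soaked glass fiber filters, scintillation counting.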

[2] = target: Sodium-dependent dopamine transporter (Rattus norvegicus, UniProt P23977); assay: Binding affinity was evaluated using [3H]WIN-35428 binding to dopamine transporter (DAT) in rat caudate-putamen; format: tissue-based
[3] = target: Sodium-dependent dopamine transporter (Rattus norvegicus) (UniProt P23977); assay: Binding constant(Bmax) of [3H]WIN-35428 at saturation in rat caudate-putamen tissue pre-incubated in buffer at 10 uM (Dopamine transporter); format: tissue-based
Method in brief: (§1)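 Rat caudate-putamen homogenate in Krebs-HEPES buffer pH 7.4, preincubated 1 h on ice with buffer alone, 100 nM or 10 μM ligand, then washed by two centrifugations. Twelve-point saturation with 0.1–25 nM [3H]WIN 35,428, 1 h on ice; filtration. Bmax and KD fitted by nonlinear least squares across replicate experiments, with standard errors; protein by modified Lowry.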

[4] = target: Sodium-dependent dopamine transporter (Rattus norvegicus) (UniProt P23977); assay: Binding constant(Bmax) of [3H]WIN-35428 at saturation in rat caudate-putamen tissue preincubated in buffer at 100 nM (Dopamine transporter); format: tissue-based; method in brief: as §1
[5] = target: Sodium-dependent dopamine transporter (Rattus norvegicus) (UniProt P23977); assay: Binding constant(Bmax) of [3H]WIN-35428 at saturation in rat caudate-putamen tissue pre-incubated in buffer (Dopamine transporter); format: tissue-based; method in brief: as §1

Chain of Sodium-dependent dopamine transporter (Rattus norvegicus) (P23977 whole entry): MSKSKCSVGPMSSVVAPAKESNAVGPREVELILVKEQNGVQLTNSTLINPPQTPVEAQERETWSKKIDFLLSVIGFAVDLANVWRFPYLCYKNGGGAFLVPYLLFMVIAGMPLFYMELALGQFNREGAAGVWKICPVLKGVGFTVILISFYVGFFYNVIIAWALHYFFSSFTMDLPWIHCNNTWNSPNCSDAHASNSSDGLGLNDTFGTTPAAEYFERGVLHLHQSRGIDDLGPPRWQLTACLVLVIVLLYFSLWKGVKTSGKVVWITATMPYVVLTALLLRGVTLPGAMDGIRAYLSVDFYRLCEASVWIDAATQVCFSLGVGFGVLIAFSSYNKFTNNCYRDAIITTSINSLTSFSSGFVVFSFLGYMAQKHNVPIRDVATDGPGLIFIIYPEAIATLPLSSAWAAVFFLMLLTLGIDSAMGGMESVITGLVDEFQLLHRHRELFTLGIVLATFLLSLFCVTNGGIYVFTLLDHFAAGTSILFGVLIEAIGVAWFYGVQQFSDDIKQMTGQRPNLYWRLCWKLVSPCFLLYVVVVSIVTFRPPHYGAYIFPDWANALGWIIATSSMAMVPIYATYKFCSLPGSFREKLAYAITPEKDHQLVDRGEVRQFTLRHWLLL
Chain of Sodium-dependent dopamine transporter (P23977 whole entry): as above

| SMILES | IC50 [1] [µM] | IC50 [2] [µM] | Bmax (fM (mg of protein)-1) [3] | Bmax (fM (mg of protein)-1) [4] | Bmax (fM (mg of protein)-1) [5] |
| --- | --- | --- | --- | --- | --- |
| C[C@@H]1CN(CCCn2c3ccccc3c3ccccc32)C[C@H](C)N1 [RIMCAZOLE] | 0.386 | 0.0576 | – | – | – |
| CC1CN(CCCn2c3ccccc3c3ccccc32)CC(C)N1CCCN=C=S (stereo not drawn) | 0.877 | 0.523 | – | – | – |
| CC1CN(CCCn2c3ccccc3c3ccccc32)CC(C)N1CCCCCCN=C=S (stereo not drawn) | 0.211 | – | 6.65 | 167 | 537 |
| CC1CN(CCCn2c3ccccc3c3ccccc32)CC(C)N1CCN=C=S (stereo not drawn) | 1.44 | 1.25 | – | – | – |
| C[C@H]1CN(CCCn2c3ccccc3c3ccccc32)C[C@H](C)N1C | 0.294 | 0.244 | – | – | – |
| CC1CN(CCCn2c3ccccc3c3cc(N=C=S)ccc32)CC(C)N1C (stereo not drawn) | – | 1.33 | – | – | – |
